Data published in ChEMBL document CHEMBL4616675, “Discovery of 6-Phenylhexanamide Derivatives as Potent Stereoselective Mitofusin Activators for the Treatment of Mitochondrial Diseases” (J Med Chem, 2020).
In brackets after ≈: the same amount, converted by molar mass.

What was measured:
[1] = Half life in human liver microsomes at 1 uM by LC-MS/MS analysis; format: ADME, Microsome; details: for t1/2: microsomes, 1 µM; for half-life at 1 µM: liver microsomes
[2] = Half life in mouse liver microsomes at 1 uM by LC-MS/MS analysis; format: ADME, Microsome; details: for t1/2: microsomes, 1 µM; for half-life at 1 µM: liver microsomes
[3] = Half life in CD1 mouse plasma at 10 mg/kg, iv by LC-MS/MS analysis; format: ADME, organism-based; details: for t1/2: mouse, in vivo; for half-life: CD1, mouse, plasma
[4] = Cmax in CD1 mouse plasma at 10 mg/kg, iv by LC-MS/MS analysis; format: ADME, organism-based; design: dose 10 mg/kg, route intravenous; details: in vivo
[5] = AUC in CD1 mouse plasma at 10 mg/kg, iv by LC-MS/MS analysis; format: ADME, organism-based; details: in vivo
[6] = Ratio of drug level in brain to plasma in CD1 mouse at 10 mg/kg, iv by LC-MS/MS analysis; format: ADME, organism-based
Procedure, shortened: (§1)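 Male CD-1 mice, 7–9 weeks, 15 per compound; single tail-vein dose of 10 mg/kg from a 2 mg/ml solution in 10% DMSO/90% (30% HP-β-CD). Plasma and brain sampled at increasing times, assayed in duplicate by LC-MS/MS. Parameters from non-compartmental analysis; mean of at least 3 mice per condition.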

[7] = Half life in CD1 mouse brain at 10 mg/kg, iv by LC-MS/MS analysis; format: ADME, organism-based
[8] = AUC in CD1 mouse brain at 10 mg/kg, iv by LC-MS/MS analysis; format: ADME, organism-based; details: in vivo
[9] = Drug level in CD1 mouse brain at 10 mg/kg, iv after 1 hr by LC-MS/MS analysis; format: ADME, organism-based; details: read-out: Drug uptake
Procedure, shortened: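 Male CD-1 mice, 7–9 weeks old, given a single 10 mg/kg tail-vein dose. Compound formulated at 2 mg/ml in 10% DMSO/90% (30% HP-β-CD). Plasma and brain sampled at intervals after dosing and analysed in duplicate by LC-MS/MS. Parameters derived by non-compartmental analysis. Values are means of at least 3 mice per condition; 15 mice per compound.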

[10] = Volume of distribution in CD1 mouse at 10 mg/kg, iv by LC-MS/MS analysis; format: ADME, organism-based; details: in vivo; procedure, shortened: as §1
[11] = Cmax in CD1 mouse brain at 10 mg/kg, iv by LC-MS/MS analysis; format: ADME, organism-based; design: dose 10 mg/kg, route intravenous
[12] = Stability in human plasma at 2 uM after 120 mins by LC-MS/MS analysis relative to control; format: ADME, cell-free; details: read-out: Stability
Procedure, shortened: (§2)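 Compounds at 2 µM in clarified freeze-thawed plasma, sampled at 0, 10, 30, 60 and 120 min. Supernatants after protein precipitation analysed by LC-MS/MS; the 120 min value is reported. Run in duplicate.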

[13] = Stability in mouse plasma at 2 uM after 120 mins by LC-MS/MS analysis relative to control; format: ADME, cell-free; details: read-out: Stability; procedure, shortened: as §2
[14] = Kinetic solubility in pH 7.4 aqueous solution incubated for 24 hrs by UV spectroscopy; format: physicochemical; details: read-out: Kinetic_solubility

t1/2 [1] [min] | t1/2 [2] [min] | Structure (SMILES) | other results
> 145 | > 145 | O=C(CCCCCc1ccncn1)NC1CCC(O)CC1 (configuration not stated) | –
> 145 | 91 | O=C(NCCCc1nnc(C2CC2)n1-c1ccccc1)NC1CCOCC1 | t1/2 [3]: 11.4 min
43 | 6 | CC1CCCCC1NC(=O)NCCCc1nnc(-c2ccccc2)n1C (configuration not stated) | –
8 | 28 | CC1CCCCC1NC(=O)NCCc1nnc(-c2ccccc2)n1C (configuration not stated) | –
> 145 | > 145 | O=C(CCCCCc1ccncc1)NC1CCC(O)CC1 (configuration not stated) | –
> 145 | 137.5 | O=C(NCCCCc1ccccc1)NC1CCNCC1 | –
13.3 | 1.9 | CC1CCCCC1NC(=O)NCCCCc1ccccc1 (configuration not stated) | –
> 145 | > 145 | O=C(CCCCCc1ccccn1)NC1CCC(O)CC1 (configuration not stated) | –
40.1 | 24.2 | CC1CC(O)CCC1NC(=O)NCCCCc1ccccc1 (configuration not stated) | Cmax [4]: 3647 ng/mL; AUC [5]: 2564 ng·h/mL; BPR [6]: 0.081; half-life [7]: 97.2 min; AUC [8]: 207 ng·h/g; concentration at 1 h [9]: < 30 ng/g; half-life [3]: 38.4 min; Vd [10]: 2 L/kg; Cmax [11]: 366 ng/g
> 145 | > 145 | O=C(CCCCOc1ccccc1)N[C@H]1CC[C@H](O)CC1 | –
6 | 2 | CC1CCCCC1NC(=O)NCCCc1nnc(C2CC2)n1-c1ccccc1 (configuration not stated) | remaining at 2 h, 2 µM [12]: 95%; remaining at 2 h, 2 µM [13]: 100%; t1/2 [3]: 12.6 min; solubility kinetic at 24 h [14]: > 200 µM
> 145 | > 145 | O=C(COCCCc1ccccc1)N[C@H]1CC[C@H](O)CC1 | –
5 | 1 | CC1CCCCC1NC(=O)NCCCc1nnc(C2CC2)n1-c1ccc(F)cc1 (configuration not stated) | –
53.6 | 9.9 | O=C(CCCCCc1ccccc1)NC1CCOCC1 | –
> 145 | > 145 | O=C(NCCCCc1ccccc1)NC1CCC(O)CC1 (configuration not stated) | Cmax [4]: 6100 ng/mL; AUC [5]: 4860 ng·h/mL; BPR [6]: 0.171; half-life [7]: 104 min; AUC [8]: 829 ng·h/g; concentration at 1 h [9]: < 120 ng/g; half-life [3]: 69 min; Vd [10]: 2 L/kg; Cmax [11]: 1270 ng/g
> 145 | > 145 | CCn1c(CCCNC(=O)NC2CCOCC2)nnc1C1CC1 | t1/2 [3]: 22.8 min
62 | 17 | O=C(NCCCc1nnc(C2CC2)n1-c1ccc(F)cc1)NC1CCC(F)CC1 (configuration not stated) | –
– | – | CC1CCCCC1NC(=O)NCCOc1nnc(C2CC2)n1-c1ccccc1 (configuration not stated) | remaining at 2 h, 2 µM [12]: 98%; half-life at 1 µM [1]: 8 min; half-life at 1 µM [2]: 3 min; remaining at 2 h, 2 µM [13]: 84%; solubility kinetic at 24 h [14]: 24 µM (≈ 9.2 µg/mL)
> 145 | > 145 | O=C(CCOCCc1ccccc1)N[C@H]1CC[C@H](O)CC1 | –
> 145 | 125.3 | O=C(CCCCCc1cccnc1)NC1CCC(O)CC1 (configuration not stated) | –
23.7 | 111.9 | NC1CCC(NC(=O)CCCCCc2ccccc2)CC1 (configuration not stated) | –
3 | 1 | CC1CCCCC1NC(=O)NCCSc1nnc(C2CC2)n1-c1ccccc1 (configuration not stated) | remaining at 2 h, 2 µM [12]: 95%; remaining at 2 h, 2 µM [13]: 94%; solubility kinetic at 24 h [14]: 67 µM (≈ 26.8 µg/mL)
– | – | O=C(CCCCCc1ccccc1)NC1CCC(F)(F)CC1 | half-life at 1 µM [1]: 10.2 min; half-life at 1 µM [2]: 2.8 min
> 145 | > 145 | O=C(CCCOCc1ccccc1)N[C@H]1CC[C@H](O)CC1 | –
7 | 1.4 | CC1CCC(NC(=O)CCCCCc2ccccc2)CC1 (configuration not stated) | –

Structure (SMILES) | t1/2 [1] [min] | t1/2 [2] [min] | other results
O=C(N[C@H]1CC[C@H](O)CC1)OCCCCc1ccccc1 | 131.3 | 48.9 | –
